Experimental data: ChEMBL document CHEMBL1140341, “Synthesis and radioligand binding studies of C-5- and C-8-substituted 1-(3,4-dimethoxybenzyl)-2,2-dimethyl-1,2,3,4-tetrahydroisoquinoliniums as SK channel blockers related to N-methyl-laudanosine and N-methyl-noscapine” (J Med Chem, 2005)

Experiments:
[1] = molecular target: Small conductance calcium-activated potassium channel (Rattus norvegicus) (UniProt P70604+P70606+P70605); test: Displacement of [125I]apamin from calcium-activated potassium (SK) channels of rat cortex at 10 uM
Outline: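 Rat cortical synaptosomes (0.2 mg protein/mL) in 10 mM Tris-HCl pH 7.5 with 5.4 mM KCl and 0.1% BSA. Incubated 1 h at 0 °C with about 10 pM 125I-apamin and 10 μM drug. Filtered on polyethylenimine-coated GF/C filters, washed twice, counted by scintillation. Nonspecific binding defined with 0.1 μM unlabeled apamin; filter binding without synaptosomes subtracted.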

[2] = molecular target: Small conductance calcium-activated potassium channel (Rattus norvegicus, UniProt P70604+P70606+P70605); test: Inhibition of [125I]apamin binding to calcium-activated potassium (SK) channel of rat cortex
Outline: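 Cortical synaptosomes (0.2 mg protein/mL), Tris-HCl 10 mM pH 7.5 buffer with 5.4 mM KCl and 0.1% BSA. 1 h at 0 °C with ±10 pM 125I-apamin and nine drug concentrations (10-4–10-7 M); run for drugs displacing at least 20% at 10 μM. Polyethylenimine-coated GF/C filtration, scintillation counting. Nonspecific binding with 0.1 μM apamin; curve-fitted.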

SMILES | Displacement [1] [%] | IC50 [2] [µM] | Ki [2] [µM]
CCc1cccc2c1C(Cc1ccc(OC)c(OC)c1)N(C)CC2 (stereo not given) | 2 |  | 
CCc1cccc2c1C(Cc1ccc(OC)c(OC)c1)[N+](C)(C)CC2.[I-] (stereo not given) | 44 | 13.6 | 2.6
COc1ccc(CC2c3c(cccc3OC)CC[N+]2(C)C)cc1OC (stereo not given) | 9 |  | 
COc1ccc(CC2c3c(cccc3C(C)C)CC[N+]2(C)C)cc1OC.[I-] (stereo not given) | 55 | 8.6 | 1.6
COc1ccc(CC2c3cccc(Br)c3CC[N+]2(C)C)cc1OC (stereo not given) | 29 | 25.4 | 4.9
COc1ccc(CC2c3c(Br)cccc3CCN2C)cc1OC (stereo not given) | 10 |  | 
COc1ccc(CC2c3cccc(Cl)c3CCN2C)cc1OC (stereo not given) | 8 |  | 
COc1ccc(CC2c3c(C)cccc3CCN2C)cc1OC (stereo not given) | 10 |  | 
COc1ccc(CC2c3c(Cl)cccc3CC[N+]2(C)C)cc1OC.[I-] (stereo not given) | 23 | 50 | 9.3
COc1ccc(CC2c3c(C)cccc3CC[N+]2(C)C)cc1OC.[I-] (stereo not given) | 24 | 28.4 | 5.5
COc1ccc(CC2c3sc(C)cc3CC[N+]2(C)C)cc1OC (stereo not given) | 18 |  | 
COc1ccc2c(c1OC)C(=O)OC2C1c2c(cc3c(c2OC)OCO3)CC[N+]1(C)C.[I-] (stereo not given) | 27 | 14.1 | 3.6
COc1ccc(CC2c3c(cccc3OC)CCN2C)cc1OC (stereo not given) | 1 |  | 
COc1ccc(CC2c3sccc3CC[N+]2(C)C)cc1OC (stereo not given) | 15 |  | 
COc1ccc(CC2c3c(Br)cccc3CC[N+]2(C)C)cc1OC.[I-] (stereo not given) | 26 | 35.2 | 6.8
COc1ccc(CC2c3c(cccc3C(C)C)CCN2C)cc1OC (stereo not given) | 10 |  | 
COc1ccc(CC2c3cccc(Br)c3CCN2C)cc1OC (stereo not given) | 1 |  | 
COc1ccc(C[C@H]2c3cc(OC)c(OC)cc3CC[N+]2(C)C)cc1OC.[I-] [LAUDANOSINE METHIODIDE] | 57 | 8.7 | 1.6
COc1ccc(CC2c3cccc(Cl)c3CC[N+]2(C)C)cc1OC (stereo not given) | 27 | 39.6 | 7.6
COc1ccc(CC2c3sc(C)cc3CCN2C)cc1OC (stereo not given) | 1 |  | 
COc1ccc(CC2c3c(Cl)cccc3CCN2C)cc1OC (stereo not given) | 5 |  | 
COc1ccc(CC2c3sccc3CCN2C)cc1OC (stereo not given) | 2 |  | 
